Data on ten molecules can be found in ChEMBL document CHEMBL1121437, “Structure--antitubulin activity relationship in steganacin congeners and analogues. Inhibition of tubulin polymerization in vitro by (+/-)-isodeoxypodophyllotoxin” (J Med Chem, 1980).

One assay has as its target Tubulin (Sus scrofa) (UniProt P02554+P02550). In words: (§1) Tested for the inhibition of polymerization rate of tubulin microtubule assembly. It is filed as functional. The essentials: (§2)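 Porcine brain tubulin (three cycles, ca. 1 mg/mL, 15% MAPs) in 0.1 M MES, 0.5 mM MgCl2, 1 mM EGTA, 1 mM GTP, pH 6.6. Compound (from 10^-2 M DMSO stock) preincubated with tubulin 1 h at 37 °C, cooled to 4 °C for 30 min, then warmed to 37 °C. Turbidity followed at 350 nm. I50 = concentration halving maximum polymerization rate.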

Assay [1] concerns the target T1, Tubulin (Sus scrofa, UniProt P02554+P02550). The description is as §1. It is filed as functional. The method, boiled down:
as §2

The target of assay [2] is T1, Tubulin. In words: Binding affinity against tubulin using [3H]colchicine as radioligand. The class given is protein assay.
Assay [3] has as its target T1, Tubulin. In words: Binding affinity against tubulin usingf [3H]-colchicine as radioligand. It is filed as protein assay.

Tubulin (Sus scrofa), sequence (P02550 whole entry, looked up): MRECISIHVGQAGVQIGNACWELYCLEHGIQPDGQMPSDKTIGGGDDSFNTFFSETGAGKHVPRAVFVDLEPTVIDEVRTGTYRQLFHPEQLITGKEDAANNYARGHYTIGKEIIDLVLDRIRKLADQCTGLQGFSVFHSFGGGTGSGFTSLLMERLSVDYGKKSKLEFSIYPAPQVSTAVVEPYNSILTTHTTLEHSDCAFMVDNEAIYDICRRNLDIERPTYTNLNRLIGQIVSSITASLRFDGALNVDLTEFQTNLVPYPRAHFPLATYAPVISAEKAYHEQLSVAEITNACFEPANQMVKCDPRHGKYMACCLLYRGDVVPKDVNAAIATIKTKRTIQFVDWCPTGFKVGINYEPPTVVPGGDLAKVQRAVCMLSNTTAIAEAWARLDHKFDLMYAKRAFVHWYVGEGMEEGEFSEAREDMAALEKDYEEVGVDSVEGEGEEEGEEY
Tubulin (Sus scrofa), sequence (P02554 whole entry, looked up): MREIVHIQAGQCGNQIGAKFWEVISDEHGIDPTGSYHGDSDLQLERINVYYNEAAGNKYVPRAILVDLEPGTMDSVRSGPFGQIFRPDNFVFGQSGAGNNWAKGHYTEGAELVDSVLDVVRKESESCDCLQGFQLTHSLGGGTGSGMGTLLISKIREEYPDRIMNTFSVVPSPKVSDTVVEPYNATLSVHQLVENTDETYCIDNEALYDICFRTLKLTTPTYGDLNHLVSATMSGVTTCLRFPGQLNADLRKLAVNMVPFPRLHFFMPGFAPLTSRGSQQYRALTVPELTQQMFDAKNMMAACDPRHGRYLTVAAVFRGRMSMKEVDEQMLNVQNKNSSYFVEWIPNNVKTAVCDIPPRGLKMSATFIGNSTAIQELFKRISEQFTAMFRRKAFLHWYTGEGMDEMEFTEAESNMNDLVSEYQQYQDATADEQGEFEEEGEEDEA

In turn, `COc1cc2c(c(OC)c1OC)-c1cc3c(cc1C[C@@H]1COC(=O)[C@H]1C2)OCO3` gave an I20 on Tubulin (Sus scrofa) of 70 µM. This molecule had an I50 on Tubulin [1] of 60 µM. Also, the inhibition constant Ki (usually the dissociation constant of the complex between target and ligand, obtained from inhibition or displacement) on Tubulin [2] was determined as 100 µM.

At Tubulin (Sus scrofa), `COc1cc2c(c(OC)c1OC)-c1cc3c(cc1C[C@@H]1COC(=O)[C@@H]1C2)OCO3` displayed an I30 of 700 µM. The I50 on Tubulin [1] was 5 µM. This molecule also registered a Ki on Tubulin [2] of 32 µM.

On to `COc1cc(CC2CCOC2=O)c(-c2cc3c(cc2CO)OCO3)c(OC)c1OC` (stereo not drawn), for which the Ki at Tubulin [2] was determined as 185 µM.

In turn, `COc1cc([C@@H]2c3cc4c(cc3CC3COC(=O)[C@@H]32)OCO4)cc(OC)c1OC` (mixture of isomers) showed an I50 at Tubulin [1] of 2.1 µM. The same molecule showed a Ki at Tubulin [2] of 201 µM.

`COc1cc2c(c(OC)c1OC)-c1cc3c(cc1C(=O)[C@@H]1COC(=O)[C@H]1C2)OCO3` (stereo in doubt; 5) returned an I50 on Tubulin [1] of 125 µM. For the same molecule, the Ki on Tubulin [2] was 178 µM.

On to `COc1cc2c(c(OC)c1OC)-c1cc3c(cc1C(=O)[C@@H]1COC(=O)[C@H]1C2)OCO3` (stereo in doubt; 9), for which the I50 on Tubulin [1] came out at 110 µM. The Ki at Tubulin [3] was […].

Molecule `COc1cc2c(c(OC)c1OC)-c1cc3c(cc1C(=O)[C@@H]1COC(=O)[C@H]1C2)OCO3` (stereo in doubt; 12) had an I50 at Tubulin [1] of 450 µM.

With `COc1cc2c(c(OC)c1OC)-c1cc3c(cc1C(=O)[C@@H]1COC(=O)[C@H]1C2)OCO3` (stereo in doubt; 13), the I50 on Tubulin [1] turned out to be 375 µM.

With `COc1cc2c(c(OC)c1OC)-c1cc3c(cc1C(=O)[C@@H]1COC(=O)[C@H]1C2)OCO3` (stereo in doubt; 17), the I50 at Tubulin [1] stood at 162 µM.

On to `COc1cc2c(c(OC)c1OC)-c1cc3c(cc1[C@@H](OC(C)=O)C1COC(=O)[C@H]1C2)OCO3` (stereo partly drawn) [STEGANACIN], for which, on Tubulin [1], the I50 was 3.5 µM. The molecule also had a Ki on Tubulin [2] of 10.5 µM.
